# Assay outcomes from PubChem BioAssay.
# Only some compounds are listed: those with a hit (about 1.3% of all), similar ones and a draw of the others.
# LEDGF integ inh: blocks HIV-1 LEDGF/p75-dependent DNA integration; TR-FRET IN-LEDGF/p75 DNA integration, Eu/Cy5; inhibition, % at 3.7 µM; actives 0.64% (n = 370,000); AID 743269;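 active = inhibition above the screen-wide mean plus 3 SD, cut at about 13% in these data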;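 also: signal is the Cy5 over europium emission ratio at 671 and 618 nm; 0% = plate median of compound wells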
# ARFGAP1 inh: inhibitors of rat ARFGAP1; Q62848; inhibition, % at 16.5 µM; actives 0.26% (n = 360,000); Arfgap1-stimulated ARF1 GTP hydrolysis, GDP FP detection;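 active = inhibition above a per-plate limit, mean inhibition of low control wells plus 3 SD, cut at about 25% in these data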;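 also: 0% = DMSO wells with enzyme and 100% = wells lacking Arfgap1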
#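 Material – truncated rat Arfgap1 GAP domain · Buffer or medium – HEPES-based buffer, pH 7.5 · Reagent – human ARF1(Δ1-17)-GTP substrate · Dosing – 16.5 µM single point, 1.26% DMSO · Schedule – GTP hydrolysis reaction 2 h at 25 °C · Technique – GDP detection by fluorescence polarization · Benchmarks – No-Arfgap1 wells (100%) versus DMSO full-reaction wells (0%) · Repeats – single replicate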
# Casp6 inh: caspase-6 (human) enzyme inhibition | inhibition, % at 12.5 µM | AID 686996 | purified caspase-6, Z-VEID-R110 cleavage fluorescence | actives 0.53% (n = 350,000) | P55212;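 active = mean inhibition across replicates at least about 35%, with every replicate also reaching that limit, limit read from the data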;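 also: 0% = median of neutral control wells and 100% = no fluorescence left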
# Target sequence (P55212 24-179 limits assumed): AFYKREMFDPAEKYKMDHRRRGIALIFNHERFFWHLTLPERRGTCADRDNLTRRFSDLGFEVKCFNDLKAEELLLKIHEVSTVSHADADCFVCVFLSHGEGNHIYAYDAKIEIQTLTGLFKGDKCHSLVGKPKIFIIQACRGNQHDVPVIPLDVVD
# Target sequence (P55212 194-293 limits assumed): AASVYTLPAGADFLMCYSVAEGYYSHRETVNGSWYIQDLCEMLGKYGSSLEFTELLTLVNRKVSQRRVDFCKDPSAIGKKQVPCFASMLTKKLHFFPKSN
# TDP2 absorb: TDP2 (human) inhibition, absorbance primary screen; inhibition, % at 12.8 µM; O95551; actives 0.34% (n = 370,000); recombinant TDP2, T5PNP hydrolysis, p-nitrophenol absorbance 415 nm; AID 720702;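 active = inhibition above the mean of all tested compounds plus 3 SD, set per campaign, cut at about 25% in these data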;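 also: 0% = DMSO with enzyme and 100% = buffer with substrate but no TDP2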
#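 test system = human TDP2 enzyme | input = TDP2 enzyme at 120 nM final | medium = 50 mM Tris-HCl pH 7.5 with Mg2+, KCl, DTT, BSA | also added = T5PNP substrate, 5 mM | times = 2 h at 37 °C | technique = epi absorbance | benchmarks = high control without enzyme, low control DMSO plus TDP2 | replication = each compound tested once, singlicate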
# ASAP1 GAP inh: inhibitors of human ASAP1 ArfGAP activity; ASAP1-stimulated ARF1 GTP hydrolysis, GDP FP detection; AID 624377; actives 0.19% (n = 360,000); Q9ULH1; inhibition, % at 16.5 µM; in the data active = inhibition above about 25%;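 also: 0% = vehicle with enzyme and substrate and 100% = no enzyme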
# Target sequence (Q9ULH1 325-724 limits assumed): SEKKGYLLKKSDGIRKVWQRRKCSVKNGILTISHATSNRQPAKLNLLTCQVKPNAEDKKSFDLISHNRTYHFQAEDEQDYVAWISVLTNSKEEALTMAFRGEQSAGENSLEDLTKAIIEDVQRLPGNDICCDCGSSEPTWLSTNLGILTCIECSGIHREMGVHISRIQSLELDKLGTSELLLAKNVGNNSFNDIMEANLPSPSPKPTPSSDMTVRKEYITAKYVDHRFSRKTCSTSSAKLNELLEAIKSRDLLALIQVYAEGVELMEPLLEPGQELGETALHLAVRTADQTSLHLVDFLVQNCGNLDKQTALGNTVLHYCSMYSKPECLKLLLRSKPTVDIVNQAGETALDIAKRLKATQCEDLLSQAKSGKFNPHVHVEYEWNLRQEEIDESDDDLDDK
# Active calls of the source: *; nt = no result shown; ! = repeats disagree.
SMILES,LEDGF integ inh,ARFGAP1 inh,Casp6 inh,TDP2 absorb,ASAP1 GAP inh
O=C(CCCN1C(=O)/C(=C\c2ccccc2)SC1=S)Nc1ccc(O)cc1C(=O)O,2.3,-12.3,nt,-7.1,-3.4
Cn1nc(C(C)(C)C)cc1NC(=O)C1(C)CCN1C(=O)C1(c2ccccc2)CCCC1 (stereo unspecified),-5.4,-5.9,4.0,3.2,7.0
CC(C)NC(=O)N(C)C[C@@H]1Oc2c(NS(=O)(=O)c3ccccc3)cccc2C(=O)N([C@H](C)CO)C[C@@H]1C,nt,nt,-0.4,nt,nt
CC1(C)CC[C@]2(C(=O)O[C@@H]3OC(CO)[C@@H](O)[C@H](O)[C@H]3O)CC[C@]3(C)C(=CCC4[C@@]5(C)CC[C@H](O[C@@H]6OC(C(=O)O)[C@@H](O)[C@H](O)[C@H]6O)C(C)(C)C5CC[C@]43C)[C@@H]2C1 (stereo partly specified),16.0*,-3.0,3.1,-0.9,-8.0
O=C(O)c1c2c(nc3ccc(S(=O)(=O)N4CCC(C(=O)NCc5ccccc5Cl)CC4)cc13)CCCC2,-1.6,-3.2,44.2*,-4.5,-1.0
Cc1cc(C)c(C(O)c2ncc(-c3cccc(F)c3)[nH]2)c(C)c1 (stereo unspecified),4.9,-2.4,1.3,-4.3,-5.4
Cc1ccc2nc(/C(C#N)=C\c3ccc([N+](=O)[O-])o3)[nH]c2c1,4.4,1.4,nt,-8.1,22.4
CC(=O)c1ccccc1NS(=O)(=O)c1cccc2nsnc12,2.4,8.4,56.0*,-17.1,-1.5
COc1ccc(OC)c(NC(=O)COC(=O)c2cc3c(s2)CCC3)c1,6.8,7.4,34.3,-0.5,1.4
Cc1ccc(S(=O)(=O)N(C)C[C@@H]2Oc3cc(C#Cc4ccccc4)ccc3S(=O)(=O)N([C@@H](C)CO)C[C@@H]2C)cc1,nt,nt,39.1*,nt,nt
O=C(N/N=C/c1ccc(F)cc1)c1ccncc1,2.8,6.0,-9.0,-4.2,-3.1
COc1cccc(N2CCN(C(=O)C3CCCN(c4ncnc5c4nc4n5CCCCC4)C3)CC2)c1 (stereo unspecified),-0.3,-6.9,-1.1,-3.8,-2.0
COc1cc(-c2nnc(SCc3cc(=O)oc4cc(O)c(O)cc34)o2)cc(OC)c1OC,78.1*,-6.8,nt,1.3,-0.4
O=C1C=C(NC(=O)Nc2ccc(Cl)c(Cl)c2)CCC1,4.9,3.3,4.8,0.5,3.1
Clc1ccc2oc(-c3cccnc3)nc2c1,-0.2,-8.3,nt,5.7,4.3
Cc1ccc(C)c(OCCC(=O)NNC(=O)c2ccccc2F)c1,1.3,0.5,-2.6,2.8,-2.3
CCC1=NN(C(=O)c2ccccc2O)C(O)(c2ccccc2)C1 (stereo unspecified),5.8,7.3,71.9*,-10.0,-6.3
CN(C(=O)CSc1nc(-c2ccc(C(C)(C)C)cc2)c(C#N)c(=O)[nH]1)C1CCCCC1,5.2,-17.2,35.4*,-11.7,-5.5
Cn1c(SCC(=O)c2cc(Cl)c(Cl)s2)nnc1-c1ccco1,0.3,-3.3,51.5*,5.3,-0.9
CCOc1ccc(NC(=S)NC(=O)/C=C/c2ccco2)cc1,4.0,8.5,-1.1,2.6,1.4
CC1=C(C)CC(C(=O)NC2CCCC2)C(C(=O)O)C1 (stereo unspecified),-0.9,-1.9,-0.8,1.6,2.5
O=C(c1ccccc1NS(=O)(=O)c1ccc([N+](=O)[O-])cc1[N+](=O)[O-])N1O[C@@H]2C=C[C@H]1C2,3.7,10.8,37.4*,4.1,-0.6
COc1cccc(NC(=O)Cn2c(=O)n(C)c(=O)c3sc4c(c32)COC(C)(C)C4)c1,-1.2,1.9,43.9*,13.4,5.2
Cc1nn(Cc2ccccc2)c(C)c1NC(=O)CSc1nc(-c2ccccc2)nc2c1cnn2-c1ccccc1,1.1,-5.0,nt,-6.0,3.6
COc1ccc(CNC(=O)CCS(=O)(=O)c2ccc3c(c2)NC(=O)C(C)S3)cc1 (stereo unspecified),-0.5,-6.6,3.9,-6.5,-2.5
SMILES,LEDGF integ inh,ARFGAP1 inh,Casp6 inh,TDP2 absorb,ASAP1 GAP inh
Cc1ccc(C)c(N2CCN(C(=O)CCS(=O)(=O)c3ccc4c(c3)NC(=O)CO4)CC2)c1,-3.1,1.6,70.6*,-22.4,3.3
CC1=NN(c2ccc(S(=O)(=O)O)cc2Cl)C(=O)C1,7.3,-1.7,47.0*,19.4,-6.9
O=C(O)c1c2c(nc3ccc(S(=O)(=O)N4CCC(C(=O)NC5CCCCCC5)CC4)cc13)CCCC2,-1.0,8.2,43.1*,-6.7,0.8
N#CC1(NC(=O)CSc2nnc(COc3ccccc3F)n2N)CCCCC1,-2.1,2.3,71.9*,-8.9,0.4
Cc1nc(C)n(CC(O)COc2ccc(C(=O)c3ccccc3)cc2)n1 (stereo unspecified),1.6,4.0,nt,11.3,-2.0
COc1cccc(NC(=O)CN(C)C(=O)C(C)Sc2ccccc2)c1 (stereo unspecified),-3.4,10.5,-1.9,-3.4,-5.8
Cc1cc(/C=N/NC(N)=S)c(C)n1-c1ccc(Br)cc1,3.8,2.4,-3.7,5.0,-0.8
O=C(COc1ccc(S(=O)(=O)Nc2ccccc2)cc1)N1CCOCC1,-1.7,-4.5,nt,-8.9,3.7
Cn1cc([N+](=O)[O-])c(C(=O)Nc2sc3c(c2C#N)CCC3)n1,-7.3,7.2,2.4,-10.6,7.4
COc1ccc(N(C(=O)CS(=O)CC(=O)Nc2ccc(F)cc2)C(C(=O)NC2CCCCC2)c2cccs2)cc1 (stereo unspecified),15.5*,6.4,-1.0,4.9,-13.2
O=C1C(NS(=O)(=O)c2cccs2)=C(N2CCOCC2)C(=O)c2ccccc21,1.4,-1.3,7.1,11.7,3.5
O=C(CCN1C(=O)/C(=C\c2cccs2)SC1=S)Nc1ccc(C(=O)O)cc1,-1.3,-23.1,4.7,0.5,-7.2
Cc1ccc(-n2c(C(C)n3nc(C)c([N+](=O)[O-])c3C)n[nH]c2=S)cc1 (stereo unspecified),-1.7,5.2,nt,4.2,7.2
O=C1C=CC(=O)N1c1ccc2c(c1)C(NC(=O)C(F)(F)F)c1ccccc1-2 (stereo unspecified),-5.2,19.0,1.2,3.4,-4.4
COc1ccc(C(=O)/C=C/c2cccc(OCc3ccccc3)c2)cc1CSCC(=O)O,1.2,-14.7,43.5*,8.4,-3.8
Cn1c(SCCOc2ccccc2Cl)nnc1-c1ccncc1,-0.5,-5.7,35.1*,4.1,-8.6
Cc1nc2c(=O)[nH]c(=S)[nH]c2[nH]c1=O,22.4*,-7.8,93.4*,8.1,-3.8
Nc1nc(SCC(=O)NC2CCCCC2)n[nH]1,3.9,-5.5,95.4*,-7.0,16.1
c1nc(N2CCCCC2)c2[nH]cnc2n1,-1.5,-12.8,0.3,8.3,-9.6
COc1cccc(/C=C2\SC(=S)NC2=O)c1OS(=O)(=O)c1ccc(NC(C)=O)cc1,2.5,11.5,nt,7.5,-0.7
COc1ccc(/C=C2/SC(=O)N(CCC(=O)Nc3ccc(C)cc3)C2=O)cc1OC,3.1,1.3,-0.1,1.9,4.3
CCCC(=O)NCc1ccc2c(c1)cc(C)n2C,-1.2,32.9*,nt,-3.5,5.7
CCCC1Cc2c(sc3ncnc(N)c23)CO1 (stereo unspecified),-0.7,-2.0,nt,-0.7,-2.0
O=C(NC[C@@H]1CC[C@@H]2[C@@H](CN2S(=O)(=O)c2ccccc2[N+](=O)[O-])O1)C1CCOCC1,nt,nt,53.5*,nt,nt
